Reference: ChEMBL document CHEMBL1671698, “Is the recommended once-daily dose of lamivudine optimal in West African HIV-infected children?” (Antimicrob Agents Chemother, 2010)

Experiments:
[1] = AUC (0 to tau) in HIV-1 infected children aged 2.1 to 12.8 years at 4 mg/kg, po every 12 hrs coadministered with 8 mg/kg abacavir by HPLC; type: ADME, organism-based; conditions: human, plasma
[2] = Cmax in HIV-1 infected children aged 2.5 to 14 years at 8 mg/kg, po every 24 hrs coadministered with 240 mg/m2 of didanosine and efavirenz by HPLC; type: ADME, organism-based; design: dose 8 mg/kg, route oral; conditions: human, in vivo
Procedure, shortened: (§1)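 Treatment-naive children took once-daily oral lamivudine at 8 mg/kg (tablets or solution) at 6 p.m. without food, with didanosine 240 mg/m2 and weight-banded efavirenz. Blood was drawn after 15 days (38 children) or 2–5 months (11 children), either predose plus 1 and 3 h, or predose through 24 h. Plasma was kept at −70°C and assayed by HPLC-UV (LLOQ 0.025 mg/liter). Data were fitted with a two-compartment population model in NONMEM using FOCE.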

[3] = AUC (0 to tau) in HIV-1 infected children aged 2.5 to 14 years at 8 mg/kg, po every 24 hrs coadministered with 240 mg/m2 of didanosine and efavirenz by HPLC; type: ADME, organism-based; design: dose 8 mg/kg, route oral; conditions: human, plasma; procedure, shortened: as §1
[4] = AUC (0 to tau) in HIV-1 infected children aged 2.5 to 4.8 years at 4 mg/kg, po every 12 hrs by HPLC; type: ADME, organism-based; design: dose 4 mg/kg, route oral; conditions: human, plasma
[5] = AUC in HIV-1 infected children with body weight >17 kg at 8 mg/kg, po every 24 hrs coadministered with 240 mg/m2 of didanosine and efavirenz by HPLC; type: ADME, organism-based; design: dose 8 mg/kg, route oral; conditions: human, plasma
[6] = AUC (0 to tau) in HIV-1 infected children aged 8.5 to 12.3 years at 4 mg/kg, po every 12 hrs by HPLC; type: ADME, organism-based; design: dose 4 mg/kg, route oral; conditions: human, plasma
[7] = Cmax in HIV-1 infected children aged 6.9 years at 4 mg/kg, po every 12 hrs coadministered with nevirapine and stavudine by HPLC; type: ADME, organism-based; design: dose 4 mg/kg, route oral; conditions: human, in vivo
[8] = Cmax in HIV-1 infected children aged 2.5 to 4.8 years at 4 mg/kg, po every 12 hrs by HPLC; type: ADME, organism-based; design: dose 4 mg/kg, route oral; conditions: human, in vivo
[9] = AUC in HIV-1 infected children with body weight <17 kg at 8 mg/kg, po every 24 hrs coadministered with 240 mg/m2 of didanosine and efavirenz by HPLC; type: ADME, organism-based; design: dose 8 mg/kg, route oral; conditions: human, plasma
[10] = Cmax in HIV-1 infected children aged 2.1 to 12.8 years at 8 mg/kg, po every 24 hrs coadministered with 8 mg/kg abacavir by HPLC; conditions: human, in vivo
[11] = Cmax in HIV-1 infected children aged 8.5 to 12.3 years at 4 mg/kg, po every 12 hrs by HPLC; type: ADME, organism-based; design: dose 4 mg/kg, route oral; conditions: human, in vivo
Homo sapiens = assay: AUC in HIV-1 infected children with body weight <17 kg at 10 mg/kg, po every 24 hrs coadministered with 240 mg/m2 of didanosine and efavirenz by HPLC; type: ADME, organism-based, Plasma; design: dose 10 mg/kg, route oral; conditions: in vivo
[12] = AUC (0 to tau) in HIV-1 infected children aged 2.1 to 12.8 years at 8 mg/kg, po every 24 hrs coadministered with 8 mg/kg abacavir by HPLC; conditions: human, plasma
[13] = Cmax in HIV-1 infected children aged 2.1 to 12.8 years at 4 mg/kg, po every 12 hrs coadministered with 8 mg/kg abacavir by HPLC; type: ADME, organism-based; design: dose 4 mg/kg, route oral; conditions: human, in vivo
[14] = AUC (0 to tau) in HIV-1 infected children aged 6.9 years at 4 mg/kg, po every 12 hrs coadministered with nevirapine and stavudine by HPLC; type: ADME, organism-based; design: dose 4 mg/kg, route oral; conditions: human, plasma

For `Nc1ccn([C@@H]2CS[C@H](CO)O2)c(=O)n1` [LAMIVUDINE], the AUC tau at 12 h [1] was 4440 ng·h/mL, the Cmax [2] was 1700 ng/mL and the AUC tau at 24 h [3] was 7800 ng·h/mL. The AUC tau at 12 h [4] was 3710 ng·h/mL, the AUC at 24 h [5] was 9100 ng·h/mL and the AUC tau at 12 h [6] was 6540 ng·h/mL. It also gave a Cmax [7] of 1330 ng/mL, a Cmax [8] of 980 ng/mL and an AUC at 24 h [9] of 8100 ng·h/mL. The Cmax [10] was 2090 ng/mL, the Cmax [11] was 1840 ng/mL and the AUC (Homo sapiens) was 9800 ng·h/mL. It also gave an AUC tau at 24 h [12] of 9800 ng·h/mL, a Cmax [13] of 1110 ng/mL and an AUC tau at 12 h [14] of 5420 ng·h/mL.
